Screens deposited in PubChem by several laboratories.
FLuc act counter = FLuc activators, initial screening, artefact control for FLuc-dependent activation tests, biochemical, ATPlite luminescence | Luciferin 4-monooxygenase (Photinus pyralis), P08659 | ATPlite luciferase biochemical, 10 min; 0 = ATP-free wells, 1 = DMSO control | 200,000 tested, under 10 active | activation factor at 10 µM;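 active = luciferase activation factor, scaled between plate controls, of at least 2 with compound at 10 µM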
Target sequence (P08659 whole entry, looked up): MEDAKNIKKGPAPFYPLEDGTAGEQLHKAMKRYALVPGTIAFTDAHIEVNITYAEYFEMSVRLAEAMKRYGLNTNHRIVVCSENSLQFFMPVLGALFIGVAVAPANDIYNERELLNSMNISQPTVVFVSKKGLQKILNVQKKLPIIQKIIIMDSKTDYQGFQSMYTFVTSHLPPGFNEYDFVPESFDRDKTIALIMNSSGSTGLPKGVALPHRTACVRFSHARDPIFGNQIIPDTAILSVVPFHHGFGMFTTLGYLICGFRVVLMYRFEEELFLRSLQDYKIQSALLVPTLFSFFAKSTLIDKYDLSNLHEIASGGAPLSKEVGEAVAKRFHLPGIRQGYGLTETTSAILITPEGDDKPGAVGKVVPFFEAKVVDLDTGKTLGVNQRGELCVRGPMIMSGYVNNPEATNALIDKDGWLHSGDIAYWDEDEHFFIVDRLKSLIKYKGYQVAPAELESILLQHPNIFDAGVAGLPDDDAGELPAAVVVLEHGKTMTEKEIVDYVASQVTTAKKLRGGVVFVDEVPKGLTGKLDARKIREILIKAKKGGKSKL
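System: cell-free luciferase reagent; medium: PBS as buffer for the ATP substrate; doses: test compounds dosed from 2 mM stocks in 100% DMSO; incubation: 10 min, room temperature; measured by: luminescence from luciferase reaction; read-out: luciferase activation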
ABCB1 block = ABCB1 efflux pump inhibitors, primary screen, cell-based, multiplex, flow cytometry, ABCG2 counter-screen; 0.067% of 190,000 active; CCRF-Adr cells, JC-1 efflux; ATP-dependent translocase ABCB1 (Homo sapiens), P08183; inhibition, % at 6.6 µM; in the data active = inhibition above about 40%;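 note: 0% = vehicle and 100% = reference inhibitor; higher value means more JC-1 retained so stronger ABCB1 efflux block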
Redox H2O2 prof = compounds producing H2O2 with reducing agent – biochemical, NIH compound library profiling, artefact control for MLSCN library redox annotation, primary screen | DTT-dependent redox cycling H2O2, phenol red/HRP absorbance; 100% = 100 µM peroxide control, 0% = buffer | activation, % at 10 µM | 0.03% of 200,000 active;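 active = activation of at least 50% relative to the plate's high and low controls in the primary single-dose screen; inactive = activation below 50%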;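 note: compound incubated with DTT at 0.8 mM final as the reducing agent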
FLuc inhib CS = firefly luciferase enzyme inhibitors, primary screen, artefact control for luciferase-based inhibitor screens, biochemical, luminescence, ATPLite. 10 min. inhibition, % at 10 µM. 1.5% of 200,000 active. Luciferin 4-monooxygenase (Photinus pyralis), P08659;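 active = inhibition above about 50% when tested at 10 µM, limit read from the data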
ABCG2 block = ABCG2 efflux pump inhibitors, primary screen, multiplex with ABCB1, IgMXP3 cells, flow cytometry. Broad substrate specificity ATP-binding cassette transporter ABCG2 (Homo sapiens), Q9UNQ0. JC-1 efflux. inhibition, % at 6.6 µM. 0.1% of 190,000 active. AID 1325, 2008;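 active = inhibition above 80%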;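 note: 0% = DMSO and 100% = nicardipine control wells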
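Incubation: cells with compound and JC-1, 10 min at 25 °C, rotating, no wash / Test system: IgMXP3 (ABCG2) plus far-red-tagged CCRF-Adr (ABCB1) cells / Compound dosing: one concentration, 6.6 µM final / Also added: JC-1 fluorescent substrate / Evaluation: efflux inhibition in percent versus controls / Detection: flow cytometry, 530 nm JC-1 signal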
Measles CPE = compounds protecting cells from measles virus cytopathic effect, primary screen, measles RdRp inhibitor project, single point, MLSMR library, absorbance | protection (pct of control), % at 4 µM | Measles virus-infected cells, CPE protection | AID 841, 2007 | 1.5% of 140,000 active; in the data active = protection mostly above about 24%, no sharp cut-off; inactive = mostly below about 26%
Active calls of the source: *; · = no result given. A selection: hits, their analogues and other compounds. The true share with any hit is near 2.7%.

SMILES | FLuc act counter | ABCB1 block | Redox H2O2 prof | FLuc inhib CS | ABCG2 block | Measles CPE
O=C1c2ccccc2C(=O)C1c1ccncc1 | 0.2 | 0 | 2 | 80* | 5 | 6
O=[N+]([O-])c1ccc(C(O)C23CN4CN(CN(C4)C2)C3)cc1 (configuration not stated) | 1.1 | -1 | -1 | -8 | -2 | ·
O=C(O/N=C1/CCSc2ccccc21)c1ccc(F)cc1 | 0.1 | 1 | -3 | 88* | 5 | 11
CC(C)Oc1ccc(C(=O)Nc2nnc(SCC(=O)N3CCOCC3)s2)cc1 | 0 | 1 | 0 | 97* | 13 | 7
COc1ccc(NC(=O)Cc2c(SC)c3ccccc3n2Cc2ccccc2)cc1 | 1 | 2 | 0 | 2 | 9 | 6
O=C(CC1(O)C(=O)N(Cc2cccc3ccccc23)c2ccccc21)c1cccnc1 (configuration not stated) | 0.3 | 1 | 0 | 69* | 3 | 9
O=C(N/N=C/c1ccc2ncccc2c1)c1ccco1 | 0.1 | 0 | 0 | 92* | 2 | ·
O=C(O/N=C1\CCS(=O)(=O)c2sccc21)c1ccc(F)cc1 | 0.9 | 0 | -1 | 6 | -1 | ·
Cc1cc(NC(=O)c2cc(CC(C)C)on2)no1 | 0.8 | 0 | 0 | 25 | 2 | 16
Cc1ccc(C)c(C(=O)c2c(C)nc3sccn23)c1 | 1.1 | 1 | 2 | -6 | 2 | 2
CC1(C)CC(=O)C(C=NCCN2CCNC2=O)=C(O)C1 | 1.1 | 0 | 0 | -9 | 2 | 35*
COc1ccccc1/C=C/C=N/n1c(-c2ccc(C)cc2)n[nH]c1=S | 1 | -2 | 0 | 0 | -5 | 8
CN(c1ccccc1)c1ccc(/C=N/N2CCOCC2)cc1 | 0.3 | 1 | 0 | 70* | 15 | 3
N/C(=N\OC(=O)CCCOc1ccc(Cl)cc1Cl)c1ccccn1 | 1.1 | 1 | 0 | -8 | 12 | ·
O=C(CSC1=NCCN1)C1COc2ccccc2O1 (configuration not stated) | 1.1 | 0 | -1 | -6 | 2 | 31*
Cn1ncc(Br)c1C(=O)OCC(=O)Nc1nc(-c2ccccc2)cs1 | 1 | 1 | 4 | -3 | 2 | 35*
COC(=O)C1=NNC(C(=O)c2ccco2)C1c1ccc(OC)cc1 (configuration not stated) | 1 | 0 | 0 | -4 | 1 | ·
O=C(NC(=S)NCc1nc2ccccc2[nH]1)c1ccc(F)cc1 | 1 | 0 | -1 | -1 | 5 | ·
C(=N\Nc1nc(N2CCCC2)nc(N2CCCC2)n1)/c1ccncc1 | 1 | 1 | -1 | -1 | 10 | ·
CCOc1ccc(/C=N/Nc2ccccn2)cc1OC | 0.4 | 0 | 0 | 58* | 23 | ·
COc1ccc(CCNC(=O)c2cc(CC(C)C)on2)cc1OC | 1 | 0 | 0 | -2 | 3 | 40*
c1ccc2c(c1)oc1c(NCC3CCCO3)ncnc12 (configuration not stated) | 1 | 0 | 7 | -4 | 2 | 3
COc1ccc(OCc2cccc(C(=O)NN)c2)cc1 | 0.7 | 0 | 0 | 30 | 3 | 10
CCc1nc2ccccc2n1Cc1ccc(OC)c(OC)c1 | 1.1 | 1 | -4 | -7 | 1 | 6
COC(=O)Cc1c(C)nc2nc(-c3ccc(C)cc3)[nH]n2c1=O | 0.5 | 0 | 0 | 50* | 6 | 6
SMILES | FLuc act counter | ABCB1 block | Redox H2O2 prof | FLuc inhib CS | ABCG2 block | Measles CPE
Cc1csc(NC(=O)c2ccc(C)o2)n1 | 0.7 | 1 | 0 | 32 | 1 | 17
CS(=O)(=O)N(CC(=O)Nc1ccc(CC#N)cc1)c1ccc(C23CC4CC(CC(C4)C2)C3)cc1 | 1.1 | 0 | -1 | -7 | 5 | 11
O=C(N/N=C/c1cccc([N+](=O)[O-])c1O)c1cccs1 | 0.3 | 0 | 1 | 67* | 23 | 12
O=C(NC(=S)NCc1ccc(-c2nc3ccccc3s2)cc1)c1ccco1 | 1 | 1 | 0 | -1 | 3 | 30
CSc1ccccc1-c1nnc(-c2ccc(Cl)c(Cl)c2)o1 | 0.9 | 1 | -1 | 6 | 45 | 9
Cc1ccc(NCc2nnc(SC(C)C(=O)N/N=C/c3ccc(C)o3)n2-c2ccccc2)cc1 (configuration not stated) | 1.1 | 0 | -8 | -8 | 0 | 7
COC(=O)c1ccc(C(=O)OC)c(NC(=O)COC(=O)CC2CC3CCC2C3)c1 (configuration not stated) | 1.1 | 1 | 0 | -8 | 7 | 12
O=C(c1ccccc1F)N1CCN(c2ccc([N+](=O)[O-])c(N3CCOCC3)c2)CC1 | 0.1 | 1 | -1 | 90* | 5 | ·
Cc1ccc(NC(=O)Cc2noc3ccccc23)c(C)c1 | 1.1 | 0 | 0 | -7 | 0 | 21*
COc1ccc(CCNC(=O)c2cc(-c3ccccc3OC)on2)cc1OC | 1.1 | 3 | 2 | -5 | 37 | 45*
CCCCn1c(N)c(N(CC)C(=O)CCc2ccccc2)c(=O)[nH]c1=O | 1.1 | 0 | 0 | -8 | 1 | 27
CC1(C)Cc2ccccc2C(C(Cc2ccccc2)C(N)=O)=N1 (configuration not stated) | 1 | 1 | -1 | -4 | 8 | ·
N#C/C(=N\Nc1ccccc1[N+](=O)[O-])C(=N)N1CCCCC1 | 0.2 | 0 | 0 | 82* | 3 | ·
O=C(Nc1ccon1)c1cc2c(s1)CCCC2 | 0.3 | 0 | 2 | 70* | 2 | 6
COc1cccc2sc(Nc3nnc(-c4cccs4)o3)nc12 | 0.4 | -1 | 2 | 56* | -7 | 4
CC1CCC(NC(=O)C(NC(=O)c2ccccc2)C(C)C)CC1 (configuration not stated) | 1 | 1 | 1 | -2 | 0 | ·
COc1cc(/C=N/Nc2cccc3cccnc23)cc(OC)c1O | 0.1 | 0 | 3 | 86* | 0 | ·
COc1ccc(/C=N/OC(=O)Nc2ccccc2OC)cc1 | 0.2 | 1 | -1 | 84* | 8 | ·
COc1ccc(/C=N/NC(=O)c2sccc2OCc2ccc(F)cc2)cc1OC | 1 | 2 | -3 | -3 | 5 | 6
CCn1c(CNc2ccc(Cl)cc2)nnc1SCc1ccccc1 | 1.1 | 2 | 0 | -7 | 23 | 46*
CSc1n[nH]c(NCc2ccc(C)cc2)n1 | 0.4 | 0 | -1 | 60* | -1 | 5
O=C(CSc1nnc(Cc2ccccc2)o1)Nc1ccc2c(c1)OCO2 | 1 | 2 | 0 | -4 | 9 | 20*
CN(C)c1ccc(-c2noc(-c3ccccc3O)n2)cc1 | 0.4 | 0 | 0 | 58* | 1 | 4
